pIC50: −log10 of the molar value.
Legend:
[1] = system: Human immunodeficiency virus 1; experiment: Inhibitory activity tested against the HIV-1 in CEM cells; format: functional, organism-based; settings: Human immunodeficiency virus 1, CCRF-CEM
How it was run: (§1)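 HIV-1-induced cytopathicity in CEM 4 or MT-4 cell cultures was assessed by counting viable cells after MTT (3-(4,5-dimethylthiazol-2-yl)-2,5-diphenyltetrazolium bromide) staining. IC50 is the concentration that inhibits cytopathicity by 50%. For routine testing, the highest concentration was generally 3 µM, because solubility was limited above 10 µM.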

[2] = system: Human immunodeficiency virus 1; experiment: Inhibitory activity tested against the HIV-1 in MT-4 cells; format: functional, organism-based; settings: Human immunodeficiency virus 1, MT4; how it was run: as §1

Compound	pIC50 [1]	pIC50 [2]
C=C(C)[C@@H]1CC[C@]2(C(=O)NCCCCCCCC(=O)N3CCC[C@H]3C(=O)O)CC[C@]3(C)[C@H](CCC4[C@@]5(C)CC[C@H](O)C(C)(C)[C@@H]5CC[C@]43C)[C@@H]12 (stereo partly specified)	6.19	7.24
C=C(C)[C@@H]1CC[C@]2(C(=O)NCCCCCCCC(=O)NC(CC(=O)O)C(F)(F)F)CC[C@]3(C)[C@H](CCC4[C@@]5(C)CC[C@H](O)C(C)(C)[C@@H]5CC[C@]43C)[C@@H]12 (stereo partly specified)	6.81	
C=C(C)[C@@H]1CC[C@]2(C(=O)NCCCCCCCC(=O)N[C@@H](CO)C(=O)O)CC[C@]3(C)[C@H](CCC4[C@@]5(C)CC[C@H](O)C(C)(C)[C@@H]5CC[C@]43C)[C@@H]12 (stereo partly specified)	6.60	6.60
C=C(C)[C@@H]1CC[C@]2(C(=O)NCCCCCCCC(=O)NC(C)CC(=O)O)CC[C@]3(C)[C@H](CCC4[C@@]5(C)CC[C@H](O)C(C)(C)[C@@H]5CC[C@]43C)[C@@H]12 (stereo partly specified)	6.89	
C=C(C)[C@@H]1CC[C@]2(C(=O)NCCCCCCCC(=O)N[C@@H](CC(=O)O)C(=O)O)CC[C@]3(C)[C@H](CCC4[C@@]5(C)CC[C@H](O)C(C)(C)[C@@H]5CC[C@]43C)[C@@H]12 (stereo partly specified)	4.74	
C=C(C)[C@@H]1CC[C@]2(C(=O)NCCCCCCCC(=O)N[C@@H](Cc3ccccc3)C(=O)O)CC[C@]3(C)[C@H](CCC4[C@@]5(C)CC[C@H](O)C(C)(C)[C@@H]5CC[C@]43C)[C@@H]12 (stereo partly specified)	5.70	
C=C(C)[C@@H]1CC[C@]2(C(=O)NCCCCCCCCCCCC(=O)O)CC[C@]3(C)[C@H](CCC4[C@@]5(C)CC[C@H](O)C(C)(C)[C@@H]5CC[C@]43C)[C@@H]12 (stereo partly specified)	6.26	6.60
C=C(C)[C@@H]1CC[C@]2(C(=O)NCCCCCCCC(=O)NCC(O)CC(=O)O)CC[C@]3(C)[C@H](CCC4[C@@]5(C)CC[C@H](O)C(C)(C)[C@@H]5CC[C@]43C)[C@@H]12 (stereo partly specified)	6.70	7.48
C=C(C)[C@@H]1CC[C@]2(C(=O)NCCCCCCCC(=O)N[C@@H](Cc3ccccc3)[C@@H](O)CC(=O)O)CC[C@]3(C)[C@H](CCC4[C@@]5(C)CC[C@H](O)C(C)(C)[C@@H]5CC[C@]43C)[C@@H]12 (stereo partly specified)	6.89	7.48
C=C(C)[C@@H]1CC[C@]2(C(=O)NCCCCCCCC(=O)O)CC[C@]3(C)[C@H](CCC4[C@@]5(C)CC[C@H](O)C(C)(C)[C@@H]5CC[C@]43C)[C@@H]12 (stereo partly specified)	6.12	6.33
C=C(C)[C@@H]1CC[C@]2(C(=O)NCCCCCCCNC(=O)c3ccc(C(=O)O)cc3)CC[C@]3(C)[C@H](CCC4[C@@]5(C)CC[C@H](O)C(C)(C)[C@@H]5CC[C@]43C)[C@@H]12 (stereo partly specified)	6.96	7.66
C=C(C)[C@@H]1CC[C@]2(C(=O)NCCCCCCCC(=O)N[C@@H](CCCCN)C(=O)O)CC[C@]3(C)[C@H](CCC4[C@@]5(C)CC[C@H](O)C(C)(C)[C@@H]5CC[C@]43C)[C@@H]12 (stereo partly specified)	5.00	
C=C(C)[C@@H]1CC[C@]2(C(=O)NCCCCCCCC(=O)N[C@@H](CC(C)C)[C@H](O)CC(=O)O)CC[C@]3(C)[C@H](CCC4[C@@]5(C)CC[C@H](O)C(C)(C)[C@@H]5CC[C@]43C)[C@@H]12 (stereo partly specified)	7.30	7.36
C=C(C)[C@@H]1CC[C@]2(C(=O)NCCCCCCCC(=O)N[C@H](CO)C(=O)O)CC[C@]3(C)[C@H](CCC4[C@@]5(C)CC[C@H](O)C(C)(C)[C@@H]5CC[C@]43C)[C@@H]12 (stereo partly specified)	5.72	
C=C(C)[C@@H]1CC[C@]2(C(=O)NCCCCCCCNC(=O)c3ccccc3C(=O)O)CC[C@]3(C)[C@H](CCC4[C@@]5(C)CC[C@H](O)C(C)(C)[C@@H]5CC[C@]43C)[C@@H]12 (stereo partly specified)	5.74	
C=C(C)[C@@H]1CC[C@]2(C(=O)NCCCCCCCCCCC(=O)O)CC[C@]3(C)[C@H](CCC4[C@@]5(C)CC[C@H](O)C(C)(C)[C@@H]5CC[C@]43C)[C@@H]12 (stereo partly specified)	6.64	6.35
C=C(C)[C@@H]1CC[C@]2(C(=O)NCCCCCCCCC(=O)O)CC[C@]3(C)[C@H](CCC4[C@@]5(C)CC[C@H](O)C(C)(C)[C@@H]5CC[C@]43C)[C@@H]12 (stereo partly specified)	6.38	5.47
C=C(C)[C@@H]1CC[C@]2(C(=O)NCCCCCCCC(=O)NCC(C)C(=O)O)CC[C@]3(C)[C@H](CCC4[C@@]5(C)CC[C@H](O)C(C)(C)[C@@H]5CC[C@]43C)[C@@H]12 (stereo partly specified)	6.89	
C=C(C)[C@@H]1CC[C@]2(C(=O)NCCCCCCCC(=O)N3CCCC(C(=O)O)C3)CC[C@]3(C)[C@H](CCC4[C@@]5(C)CC[C@H](O)C(C)(C)[C@@H]5CC[C@]43C)[C@@H]12 (stereo partly specified)	6.73	
C=C(C)[C@@H]1CC[C@]2(C(=O)NCCCCCCCC(=O)N[C@@H](CC(N)=O)C(=O)O)CC[C@]3(C)[C@H](CCC4[C@@]5(C)CC[C@H](O)C(C)(C)[C@@H]5CC[C@]43C)[C@@H]12 (stereo partly specified)	6.02	

Now from value to compound:

pIC50 [1]	pIC50 [2]	Compound
7.02	7.28	C=C(C)[C@@H]1CC[C@]2(C(=O)NCCCCCCCNC(=O)CCC(=O)O)CC[C@]3(C)[C@H](CCC4[C@@]5(C)CC[C@H](O)C(C)(C)[C@@H]5CC[C@]43C)[C@@H]12 (stereo partly specified)
7.07	7.33	C=C(C)[C@@H]1CC[C@]2(C(=O)NCCCCCCCC(=O)NC(CC(=O)O)c3ccccc3)CC[C@]3(C)[C@H](CCC4[C@@]5(C)CC[C@H](O)C(C)(C)[C@@H]5CC[C@]43C)[C@@H]12 (stereo partly specified)
7.30	7.47	C=C(C)[C@@H]1CC[C@]2(C(=O)NCCCCCCCNC(=O)CC(=O)O)CC[C@]3(C)[C@H](CCC4[C@@]5(C)CC[C@H](O)C(C)(C)[C@@H]5CC[C@]43C)[C@@H]12 (stereo partly specified)
7.70		C=C(C)[C@@H]1CC[C@]2(C(=O)NCCCCCCCNC(=O)CCCC(=O)O)CC[C@]3(C)[C@H](CCC4[C@@]5(C)CC[C@H](O)C(C)(C)[C@@H]5CC[C@]43C)[C@@H]12 (stereo partly specified)
7.10		C=C(C)[C@@H]1CC[C@]2(C(=O)NCCCCCCCC(=O)Nc3cccc(C(=O)O)c3)CC[C@]3(C)[C@H](CCC4[C@@]5(C)CC[C@H](O)C(C)(C)[C@@H]5CC[C@]43C)[C@@H]12 (stereo partly specified)
7.02		C=C(C)[C@@H]1CC[C@]2(C(=O)NCCCCCCCC(=O)NC(F)CC(=O)O)CC[C@]3(C)[C@H](CCC4[C@@]5(C)CC[C@H](O)C(C)(C)[C@@H]5CC[C@]43C)[C@@H]12 (stereo partly specified)
7.28	7.07	C=C(C)[C@@H]1CC[C@]2(C(=O)NCCCCCCCC(=O)N[C@H](CCC(=O)O)CC(C)C)CC[C@]3(C)[C@H](CCC4[C@@]5(C)CC[C@H](O)C(C)(C)[C@@H]5CC[C@]43C)[C@@H]12 (stereo partly specified)
7.04	7.21	C=C(C)[C@@H]1CC[C@]2(C(=O)NCCCCCCCC(=O)N[C@@H](C)C(=O)O)CC[C@]3(C)[C@H](CCC4[C@@]5(C)CC[C@H](O)C(C)(C)[C@@H]5CC[C@]43C)[C@@H]12 (stereo partly specified)
7.21		C=C(C)[C@@H]1CC[C@]2(C(=O)NCCCCCCCC(=O)NCCCCC(=O)O)CC[C@]3(C)[C@H](CCC4[C@@]5(C)CC[C@H](O)C(C)(C)[C@@H]5CC[C@]43C)[C@@H]12 (stereo partly specified)
7.36	6.89	C=C(C)[C@@H]1CC[C@]2(C(=O)NCCCCCCCC(=O)NCCCC(=O)O)CC[C@]3(C)[C@H](CCC4[C@@]5(C)CC[C@H](O)C(C)(C)[C@@H]5CC[C@]43C)[C@@H]12 (stereo partly specified)
